Assay results: ChEMBL document CHEMBL4270526, “A novel NAE/UAE dual inhibitor LP0040 blocks neddylation and ubiquitination leading to growth inhibition and apoptosis of cancer cells” (Eur J Med Chem, 2018)
Active and inactive are the calls of the source. The rule behind the calls is not given here.

Assays:
[1] = Antiproliferative activity against human LO2 cells after 48 hrs by CCK8 assay; type: cell-based, L02; conditions: read-out: LC50
[2] = Antiproliferative activity against HEK293T cells after 48 hrs by CCK8 assay; type: cell-based, HEK-293T; conditions: human, read-out: LC50
[3] = Antiproliferative activity against HUVEC after 48 hrs by CCK8 assay; type: cell-based; conditions: human, read-out: LC50
AGS = assay: Antiproliferative activity against human AGS cells after 48 hrs by CCK8 assay; type: functional, cell-based
Outline: (§1)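 Cells seeded at 6 × 10^3 cells/well and left 12 h at 37 °C, 5% CO2. Medium then replaced with serial compound dilutions, bortezomib as positive control. After 48 h, CCK-8 added for 4 h and absorbance read at 450 nm. Three repeats; IC50 from normalized nonlinear regression of inhibition curves.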

A549 = assay: Antiproliferative activity against human A549 cells after 48 hrs by CCK8 assay; type: functional, cell-based; conditions: A549, 48 h; outline: as §1
HCT-116 = assay: Antiproliferative activity against human HCT116 cells after 48 hrs by CCK8 assay; type: functional, cell-based; conditions: HCT-116, 48 h; outline: as §1
SK-OV-3 = assay: Antiproliferative activity against human SKOV3 cells after 48 hrs by CCK8 assay; type: functional, cell-based; conditions: SK-OV-3, 48 h; outline: as §1
[4] = Hemolytic activity against rabbit erythrocytes assessed as hemolysis at 100 uM measured after 1 hr; type: ADME, cell-based, Oryctolagus cuniculus, Erythrocyte; conditions: read-out: Activity
Outline: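 Rabbit erythrocytes pelleted at 3000 rpm for 10 min, washed twice and resuspended in PBS. Mixed 1:1 with 200 μM compound solution in PBS, 1 h at 37 °C. PBS served as 0% and 1% Triton X-100 as 100% hemolysis. After centrifugation, supernatant hemoglobin read at 540 nm; % hemolysis calculated relative to the Triton and PBS controls.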

K562 = assay: Antiproliferative activity against human K562 cells after 48 hrs by CCK8 assay; type: functional, cell-based; conditions: K562, 48 h; outline: as §1
BXPC-3 = assay: Antiproliferative activity against human BxPC3 cells after 48 hrs by CCK8 assay; type: functional, cell-based; conditions: BXPC-3, 48 h; outline: as §1
[5] = target: T1, NEDD8 activating enzyme (Homo sapiens) (UniProt Q8TBC4+Q13564); assay: Inhibition of NAE in human AGS cells assessed as reduction in Ubc12-NEDD8 conjugation level at 10 to 90 uM after 24 hrs by Western blot analysis; type: cell-based
[6] = target: T1, NEDD8 activating enzyme (Homo sapiens); assay: Inhibition of NAE in human AGS cells assessed as reduction in Uba3-NEDD8 conjugation level at 10 to 90 uM after 24 hrs by Western blot analysis; type: cell-based
[7] = target: T1, NEDD8 activating enzyme (Homo sapiens); assay: Inhibition of NAE in human AGS cells assessed as reduction in Cullins-NEDD8 conjugation level at 10 to 90 uM after 24 hrs by Western blot analysis; type: cell-based
[8] = target: T1, NEDD8 activating enzyme (Homo sapiens); assay: Inhibition of NAE-mediated CRL neddylation in human AGS cells assessed as increase in NRF2 level after 24 hrs by Western blot analysis; type: cell-based
Outline: (§2)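 AGS cells given 2, 4, 6, 8 or 10 μM compound or 0.1% DMSO for 24 h, washed in ice-cold PBS and lysed in RIPA on ice. Equal protein loads run by SDS-PAGE: non-reducing for NEDD8/SUMO/Ub conjugates, reducing for p27, NRF2, CDT1 and cleaved caspase-3. Blotted to PVDF with primary antibody overnight at 4 °C and HRP secondary, ECL detection, densitometry. Three repeats.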

[9] = target: T1, NEDD8 activating enzyme (Homo sapiens); assay: Inhibition of NAE-mediated CRL neddylation in human AGS cells assessed as increase in CDT1 level after 24 hrs by Western blot analysis; type: cell-based; outline: as §2
[10] = target: T1, NEDD8 activating enzyme (Homo sapiens); assay: Inhibition of NAE-mediated CRL neddylation in human AGS cells assessed as increase in p27 level after 24 hrs by Western blot analysis; type: cell-based; outline: as §2

Compound `CC(C)C[C@H](NC(=O)[C@H](Cc1ccccc1)NC(=O)c1cnccn1)B(O)O` [BORTEZOMIB] has a CC50 at 48 h [1] of 0.398 µM, a CC50 at 48 h [2] of 0.016 µM and a CC50 at 48 h [3] of 0.018 µM.

With `O=c1cc(C#Cc2cccnc2)c2ccc(N3CCC(NCCc4ccccc4)CC3)cc2o1` the IC50 (AGS) was 1.66 µM, the IC50 (A549) was 3.35 µM and the IC50 (HCT-116) was 2.69 µM. For the same compound, the IC50 (SK-OV-3) was 7.7 µM, the hemolysis at 1 h, 100 µM [4] was < 10% and the IC50 (K562) was 3.3 µM. It also gave an IC50 (BXPC-3) of 4.33 µM.

With `O=c1cc(-c2cnc(O)nc2O)c2ccc(N3CCC(NCCc4ccccc4)CC3)cc2o1` the inhibition [5] was “inactive”, the inhibition [6] was “inactive” and the IC50 (AGS) was > 30 µM. The inhibition [7] was “inactive”, the IC50 (A549) was > 30 µM and the IC50 (HCT-116) was > 30 µM. The IC50 (SK-OV-3) was > 30 µM, the inhibition [8] was “inactive” and the inhibition [9] was “inactive”. The IC50 (K562) was > 30 µM, the IC50 (BXPC-3) was > 30 µM and the inhibition [10] was “inactive”.

`Clc1ccc(CCNC2CCN(Cc3ccccc3)CC2)c(Cl)c1` showed an IC50 (AGS) of 9.92 µM, an IC50 (A549) of 5.55 µM and an IC50 (HCT-116) of 10.6 µM. It also gave an IC50 (SK-OV-3) of 9.26 µM, an IC50 (K562) of 5.51 µM and an IC50 (BXPC-3) of 12.4 µM.

With `O=c1cc(C#CC2(O)CCCCC2)c2ccc(N3CCC(NCCc4ccccc4)CC3)cc2o1` the IC50 (AGS) was 1.71 µM, the IC50 (A549) was 2.48 µM and the IC50 (HCT-116) was 2.79 µM. For the same compound, the IC50 (SK-OV-3) was 4.35 µM, the IC50 (K562) was 2.63 µM and the IC50 (BXPC-3) was 2.01 µM.

`Cc1ccc(-c2cc(=O)oc3cc(N4CCC(NCCc5ccccc5)CC4)ccc23)cc1C` gave an IC50 (AGS) of 1.89 µM, an IC50 (A549) of 3.77 µM and an IC50 (HCT-116) of 5.82 µM. The IC50 (SK-OV-3) was 6.42 µM, the IC50 (K562) was 3.26 µM and the IC50 (BXPC-3) was 8.44 µM.

For `O=c1cc(C#Cc2cccc(Cl)c2)c2ccc(N3CCC(NCCc4ccccc4)CC3)cc2o1`, the IC50 (AGS) was 1.42 µM, the IC50 (A549) was 3.1 µM and the IC50 (HCT-116) was 4.27 µM. For the same compound, the IC50 (SK-OV-3) was 7.5 µM, the hemolysis at 1 h, 100 µM [4] was < 10% and the IC50 (K562) was 1.32 µM. It also gave an IC50 (BXPC-3) of 1.33 µM.

For `NS(=O)(=O)OC[C@@H]1C[C@@H](n2ccc3c(N[C@@H]4CCc5ccccc54)ncnc32)C[C@@H]1O`, the CC50 at 48 h [1] was 9.01 µM, the CC50 at 48 h [2] was 6.17 µM and the hemolysis at 1 h, 100 µM [4] was 5.8%. It also gave a CC50 at 48 h [3] of 4.79 µM.

With `O=c1cc(-c2ccc(Oc3ccccc3)cc2)c2ccc(N3CCC(NCCc4ccccc4)CC3)cc2o1` the IC50 (AGS) was 1.26 µM, the IC50 (A549) was 3.83 µM and the IC50 (HCT-116) was 6.11 µM. The IC50 (SK-OV-3) was 3.22 µM, the IC50 (K562) was 1.53 µM and the IC50 (BXPC-3) was 2.82 µM.

In the case of `O=c1cc(-c2c[nH]nn2)c2ccc(N3CCC(NCCc4ccccc4)CC3)cc2o1`, the IC50 (AGS) is reported as > 30 µM, the IC50 (A549) is reported as > 30 µM and the IC50 (HCT-116) is reported as > 30 µM. For the same compound, the IC50 (SK-OV-3) was > 30 µM, the IC50 (K562) was > 30 µM and the IC50 (BXPC-3) was > 30 µM.

Compound `O=c1cc(C#CC2CCCCC2)c2ccc(N3CCC(NCCc4ccccc4)CC3)cc2o1` has an IC50 (AGS) of 1.13 µM, an IC50 (A549) of 2.99 µM and an IC50 (HCT-116) of 2.81 µM. The IC50 (SK-OV-3) was 4.17 µM, the IC50 (K562) was 1.17 µM and the IC50 (BXPC-3) was 4.08 µM.

Compound `Cc1cc(-c2cc(=O)oc3cc(N4CCC(NCCc5ccccc5)CC4)ccc23)ccc1C(F)(F)F` has an IC50 (AGS) of 1.39 µM, an IC50 (A549) of 3.09 µM and an IC50 (HCT-116) of 6 µM. The IC50 (SK-OV-3) was 5.94 µM, the IC50 (K562) was 3.29 µM and the IC50 (BXPC-3) was 7.67 µM.
